From ChEMBL document CHEMBL3124807 (Eur J Med Chem, 2014)

Key:
[1] = Selectivity index, ratio of IC50 for ovine COX1 to IC50 for human recombinant COX2
Method in brief: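 IC50 (COX-1)/IC50 (COX-2). Both IC50 values come from the EIA described above, run with ovine COX-1 or human recombinant COX-2 under the same buffer, preincubation, arachidonic acid and duplicate conditions.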

[2] = target: T1, Prostaglandin G/H synthase 2 (Homo sapiens, UniProt P35354); assay: Inhibition of human recombinant COX2 using arachidonic acid as substrate incubated for 10 mins prior to substrate addition measured after 2 mins by enzyme immunoassay
T1 sequence (P35354 whole entry): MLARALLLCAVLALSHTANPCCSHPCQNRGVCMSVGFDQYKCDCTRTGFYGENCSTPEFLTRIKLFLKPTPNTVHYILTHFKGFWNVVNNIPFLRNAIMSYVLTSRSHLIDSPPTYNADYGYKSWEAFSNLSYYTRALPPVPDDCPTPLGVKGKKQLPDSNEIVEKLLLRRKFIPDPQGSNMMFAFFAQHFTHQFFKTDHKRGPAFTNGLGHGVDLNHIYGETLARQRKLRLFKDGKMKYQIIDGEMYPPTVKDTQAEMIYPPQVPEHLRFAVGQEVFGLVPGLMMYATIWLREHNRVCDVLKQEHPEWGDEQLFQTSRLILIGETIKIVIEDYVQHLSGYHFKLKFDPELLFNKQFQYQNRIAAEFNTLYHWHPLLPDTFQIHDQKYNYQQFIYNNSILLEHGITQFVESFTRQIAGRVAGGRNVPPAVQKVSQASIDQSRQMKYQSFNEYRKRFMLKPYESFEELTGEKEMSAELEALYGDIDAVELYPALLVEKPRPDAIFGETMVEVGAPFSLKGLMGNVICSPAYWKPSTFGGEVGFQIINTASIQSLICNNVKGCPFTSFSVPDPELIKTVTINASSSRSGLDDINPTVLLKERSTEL

[3] = target: T2, Prostaglandin G/H synthase 1 (Ovis aries, UniProt P05979); assay: Inhibition of ovine COX1 using arachidonic acid as substrate incubated for 10 mins prior to substrate addition measured after 2 mins by enzyme immunoassay
T2 sequence (P05979 whole entry): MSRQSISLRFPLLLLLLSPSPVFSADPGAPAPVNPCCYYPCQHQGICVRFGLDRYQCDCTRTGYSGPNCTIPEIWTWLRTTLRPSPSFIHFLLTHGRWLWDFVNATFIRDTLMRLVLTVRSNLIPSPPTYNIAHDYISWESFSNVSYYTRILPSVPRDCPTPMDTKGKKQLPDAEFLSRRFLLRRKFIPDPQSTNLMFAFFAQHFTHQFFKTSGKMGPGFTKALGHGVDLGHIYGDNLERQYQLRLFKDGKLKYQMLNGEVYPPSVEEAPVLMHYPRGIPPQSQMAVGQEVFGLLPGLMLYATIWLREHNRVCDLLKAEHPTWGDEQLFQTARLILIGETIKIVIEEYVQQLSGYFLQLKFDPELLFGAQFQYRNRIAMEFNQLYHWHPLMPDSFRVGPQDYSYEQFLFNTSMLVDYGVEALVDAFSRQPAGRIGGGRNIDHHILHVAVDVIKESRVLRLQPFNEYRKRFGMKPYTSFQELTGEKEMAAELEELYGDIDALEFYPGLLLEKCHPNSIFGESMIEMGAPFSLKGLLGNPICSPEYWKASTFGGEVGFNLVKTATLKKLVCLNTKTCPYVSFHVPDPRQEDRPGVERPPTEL
Method in brief: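 Ovine COX-1 in 0.1 M Tris-HCl pH 8.0 with 5 mM EDTA, 2 mM phenol and heme. Test concentrations were 0, 0.01, 0.1, 1, 10 and 50 (final volume 1 ml). Preincubated 10 min at 37 °C, then arachidonic acid (100) was added and the reaction was stopped with 1 M HCl after 2 min. PGF2α (from SnCl2 reduction of PGH2) was quantified by competitive EIA at 410 nm. IC50 was taken from the concentration–inhibition curve, duplicates.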

Rattus norvegicus [4] = assay: Antiinflammatory activity in Wistar albino rat assessed as inhibition of formalin-induced paw edema at 50 mg/kg, po administered 1 hr prior to formalin challenge measured after 3 hrs relative to control; format: functional
Method in brief: (§1)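 Adult male Wistar albino rats (120–150 g), five per group. Dosed orally at 50 mg/kg in 10% aqueous DMSO (v/v) 1 h before 0.1 ml of 2.5% formalin was injected subcutaneously into the right hind paw; vehicle-only control group. Paw thickness was measured by Vernier caliper at 0 h and at 30 min, 1, 2 and 3 h. Edema inhibition % = (Vc − Vt)/Vc × 100; means of five ± S.E.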

Rattus norvegicus [5] = assay: Antiinflammatory activity in Wistar albino rat assessed as inhibition of formalin-induced paw edema at 50 mg/kg, po administered 1 hr prior to formalin challenge measured after 2 hrs relative to control; format: functional; method in brief: as §1
Rattus norvegicus [6] = assay: Antiinflammatory activity in Wistar albino rat assessed as inhibition of formalin-induced paw edema at 50 mg/kg, po administered 1 hr prior to formalin challenge measured after 30 mins relative to control; format: functional; method in brief: as §1
Rattus norvegicus [7] = assay: Ulcerogenic effect in fasted Wistar albino rat at 50 mg/kg, po measured 2 hrs post last dose; format: toxicity, organism-based; set-up: dose 50 mg/kg, route oral; settings: in vivo
Method in brief: (§2)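 Adult male Wistar albino rats (120–150 g), five per group, fasted 18 h before dosing. Oral doses were given for three successive days (test compounds 50 mg/kg, ibuprofen 25 mg/kg; control 10% aqueous DMSO), with feeding 2 h after dosing. Stomachs were removed 2 h after the last dose, opened along the greater curvature, rinsed with 0.9% NaCl and examined under a 10× lens. Ulcer index followed Robert's method (incidence/10, mean ulcer number, severity score).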

Rattus norvegicus [8] = assay: Antiinflammatory activity in Wistar albino rat assessed as inhibition of formalin-induced paw edema at 50 mg/kg, po administered 1 hr prior to formalin challenge measured after 1 hr relative to control; format: functional; method in brief: as §1
Rattus norvegicus [9] = assay: Ulcerogenic effect in fasted Wistar albino rat assessed as reduction in ulcerogenic potential at 50 mg/kg, po measured 2 hrs post last dose relative to celecoxib; format: toxicity, organism-based; set-up: dose 50 mg/kg, route oral; scale not given: the % may be the effect or the level left; settings: in vivo
Rattus norvegicus [10] = assay: Ulcerogenic effect in fasted Wistar albino rat at 25 mg/kg, po measured 2 hrs post last dose; format: toxicity, organism-based; set-up: dose 25 mg/kg, route oral; settings: in vivo; method in brief: as §2

| Ratio IC50 [1] | IC50 [2] | IC50 [3] | Structure (SMILES) | inhibition in vivo at 50 mg/kg (Rattus norvegicus [4]) | inhibition in vivo at 50 mg/kg (Rattus norvegicus [5]) | inhibition in vivo at 50 mg/kg (Rattus norvegicus [6]) | UI (Rattus norvegicus [7]) | inhibition in vivo at 50 mg/kg (Rattus norvegicus [8]) | Activity (Rattus norvegicus [9]) | UI (Rattus norvegicus [10]) |
| --- | --- | --- | --- | --- | --- | --- | --- | --- | --- | --- |
| > 96.2 | 0.52 µM | > 50 µM | COc1c(-c2cc(C(F)(F)F)nn2-c2ccc(S(N)(=O)=O)cc2)c(O)c(OC)c2occc12 | 91.8% | 87.9% | 72.2% | 11.56 | 79% |  |  |
| > 139 | 0.36 µM | > 50 µM | COc1c(-c2cc(-c3cccnc3)nn2-c2ccc(S(N)(=O)=O)cc2)c(O)c(OC)c2occc12 | 100% | 100% | 90.7% | 10.5 | 96.5% | 40% |  |
| > 125 | 0.4 µM | > 50 µM | COc1c(-c2cc(-c3cccnc3)nn2-c2ccc(S(N)(=O)=O)cc2)c(O)cc2occc12 | 100% | 100% | 90.1% | 13.82 | 96.2% |  |  |
| > 1.93 | 26 µM | > 50 µM | COc1cc2occc2c(OC)c1-c1cc(-c2ccc(Cl)cc2)n(-c2ccc(S(N)(=O)=O)cc2)n1 |  |  |  |  |  |  |  |
|  |  |  | CC(C)Cc1ccc(C(C)C(=O)O)cc1 (centres undefined) [IBUPROFEN] |  |  |  |  |  |  | 22.32 |
|  |  |  | Cc1ccc(-c2cc(C(F)(F)F)nn2-c2ccc(S(N)(=O)=O)cc2)cc1 [CELECOXIB] | 100% | 100% | 94.4% | 16.12 | 100% |  |  |
| > 147 | 0.34 µM | > 50 µM | COc1cc2occc2c(OC)c1-c1cc(-c2ccc(C(F)(F)F)cc2)n(-c2ccc(S(N)(=O)=O)cc2)n1 | 91.8% | 94.8% | 66.7% | 10.5 | 77.2% |  |  |
| > 7.14 | 7 µM | > 50 µM | COc1c(-c2cc(C(F)(F)F)nn2-c2ccc(S(N)(=O)=O)cc2)c(O)cc2occc12 |  |  |  |  |  |  |  |
| > 109 | 0.46 µM | > 50 µM | COc1cc2occc2c(OC)c1-c1cc(-c2ccc(F)cc2)n(-c2ccc(S(N)(=O)=O)cc2)n1 | 83.6% | 82.8% | 79.6% | 11.75 | 82.5% |  |  |
| > 1.43 | 35 µM | > 50 µM | COc1cc2occc2c(OC)c1-c1cc(-c2ccccc2)n(-c2ccc(S(N)(=O)=O)cc2)n1 |  |  |  |  |  |  |  |
| > 6.67 | 7.5 µM | > 50 µM | COc1c(-c2cc(C)nn2-c2ccc(S(N)(=O)=O)cc2)c(O)cc2occc12 |  |  |  |  |  |  |  |
